Measured values: ChEMBL document CHEMBL4513216, “Probing the Open Global Health Chemical Diversity Library for Multistage-Active Starting Points for Next-Generation Antimalarials” (ACS Infect Dis, 2020)

Assay: Toxicity liver stage against HepG2, at 10uM
Format: cell-based
Design: test concentration 10 uM, cell line HepG2-A16-CD81EGFP
Details: human, HepG2-A16-CD81EGFP cells; read-out: INHIBITION
How it was run: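 Uninfected HepG2-A16-CD81EGFP cells, 3 × 10^3 per well, 1536-well, plated on prespotted compound at 10 μM final, parasite-free screening media added to match infected plates; puromycin 10 μM positive, DMSO 0.5% negative; run in parallel with 48 h PbLuc assay at 37 °C, 5% CO2; viability by CellTiter-Glo luminescence, normalized to controls.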

## O=C(c1cc(CC2(NCc3ccccc3)COC2)no1)N1CCCCC1
  cytotoxicity at 10 µM: 1.14%

## CCCn1cnc2c1CN(S(=O)(=O)Cc1ccccc1)[C@H](C(=O)OC)C2
  cytotoxicity at 10 µM: -4.84%

## Cc1ccc(-c2cn3c(n2)CO[C@@H](CNCc2nccn2C)C3)cc1
  cytotoxicity at 10 µM: -10.6%

## CS(=O)(=O)c1ccc2c(c1)nc1n2[C@@H](CNCc2cccnc2)COC1
  cytotoxicity at 10 µM: -2.68%

## CN1C[C@@H]2CN(C(=O)C3CC=CC3)C[C@@H]2C1=O
  cytotoxicity at 10 µM: -114%

## CC(C)C(=O)N1CCc2nc(C(=O)Nc3cccnc3)sc2CC1
  cytotoxicity at 10 µM: 12.5%

## O=C(C1CCOCC1)N1C[C@H](OCc2cccnc2)[C@H]2COC[C@H]21
  cytotoxicity at 10 µM: 1.99%

## CCN1C(=O)C2(CCOCC2)c2cc(NC(=O)c3cc(C)n[nH]3)ccc21
  cytotoxicity at 10 µM: -2.49%

## CCN(CC)CC1CN(Cc2c(C)noc2C)Cc2nccn2C1 (stereo unspecified)
  cytotoxicity at 10 µM: 2.37%

## CC(=O)c1ccc(-n2ccc3nc(N4CCCC4)ncc3c2=O)cc1
  cytotoxicity at 10 µM: 1.45%

## COCCNC(=O)c1nc(-c2ccc3cc[nH]c3c2)no1
  cytotoxicity at 10 µM: -0.208%

## COc1ccccc1CNc1ncnc2c1NC(=O)CN2
  cytotoxicity at 10 µM: 11.3%

## CC(=O)N1CCOC(c2c(C(=O)NC(C)(C)C)sc3ccccc23)C1 (stereo unspecified)
  cytotoxicity at 10 µM: 8%

## Cc1ccc(C2CN(Cc3cccc4[nH]ccc34)CCO2)nc1 (stereo unspecified)
  cytotoxicity at 10 µM: -35.6%

## Cn1ccc(C(=O)N2CCC(Cc3cnc4[nH]ccc4c3)C2)n1 (stereo unspecified)
  cytotoxicity at 10 µM: -5%

## O=C(Nc1ccc(-c2csnn2)cc1)N1CCCC1
  cytotoxicity at 10 µM: -3.8%

## O=C(NCCc1ccncc1)c1cccc(S(=O)(=O)NC2CC2)c1
  cytotoxicity at 10 µM: -151%

## CN(C)c1ncccc1CNC(=O)CCNc1ncccn1
  cytotoxicity at 10 µM: -2.22%

## O=C(Cn1cncn1)NCC1CCN(Cc2ccccc2Cl)CC1
  cytotoxicity at 10 µM: -3.84%

## NC(=O)C1CCN(c2ccc(C(=O)N3CCc4ccccc43)cn2)C1 (stereo unspecified)
  cytotoxicity at 10 µM: -1.29%

## CNC(=O)c1cccnc1NCCOc1ccccc1
  cytotoxicity at 10 µM: -4%

## CCOc1ccnc(N2CCCN(c3nc(C4CC4)ns3)CC2)n1
  cytotoxicity at 10 µM: 6.97%

## COCCNC1(c2ccc(Cl)cc2)CCOCC1
  cytotoxicity at 10 µM: 7.06%

## Cc1cc(CNC(=O)N2CCc3ccccc32)on1
  cytotoxicity at 10 µM: -3.57%

## CC(NC(=O)c1cccc(CN2CCN(C)CC2)c1)c1ccccn1 (stereo unspecified)
  cytotoxicity at 10 µM: -13.5%

## CN(Cc1cc(Br)cn1C)C(=O)c1ccsc1
  cytotoxicity at 10 µM: -10%

## CN(CCC#N)C(=O)CN1CCCC1c1cccs1 (stereo unspecified)
  cytotoxicity at 10 µM: -8.83%

## COCCNC(=O)c1cc(OC)ccc1Br
  cytotoxicity at 10 µM: -4.2%

## O=C(CCCc1ccccn1)N1CCC(n2cccc2)CC1
  cytotoxicity at 10 µM: 4.59%

## O=C(NCc1ccccc1CO)Nc1ccc2c(c1)CCC2
  cytotoxicity at 10 µM: 3.09%

## N#CCCN(CCC#N)C(=O)c1ccc(OCC2CC2)cc1
  cytotoxicity at 10 µM: -10.8%

## O=C1CN(CCCNC(=O)Nc2ccccn2)CCN1
  cytotoxicity at 10 µM: -10.1%

## NC(=O)N1CCCC(C(=O)NCc2ccccc2OC(F)(F)F)C1 (stereo unspecified)
  cytotoxicity at 10 µM: 1.01%

## CC(C)c1nccn1C1CCCN(C(=O)c2ccn(C)c(=O)c2)C1 (stereo unspecified)
  cytotoxicity at 10 µM: 7.35%

## CCc1cnc(N2CCN(CC(=O)Nc3c(C)n[nH]c3C)CC2)s1
  cytotoxicity at 10 µM: -2.69%

## CCN(CC(F)(F)F)C(=O)C1CCCN(Cc2nc(C)c(C)o2)C1 (stereo unspecified)
  cytotoxicity at 10 µM: -4.05%

## O=C(NCCN1CCOCC1)c1cc(Cl)c2c(c1)OCCCO2
  cytotoxicity at 10 µM: -5.29%

## Cc1cccc(Nc2c(C#N)c(=O)n(C)c(=O)n2C)c1
  cytotoxicity at 10 µM: -7.48%

## CC(C)Cc1ccc(C(=O)Cn2cnnc2[S+](C)[O-])cc1 (stereo unspecified)
  cytotoxicity at 10 µM: -7.08%

## CS(=O)(=O)NCC1CCCN(C(=O)Nc2ccccc2N2CCCC2)C1 (stereo unspecified)
  cytotoxicity at 10 µM: -139%

## CNS(=O)(=O)c1ccc(CCC(=O)NCc2cccc(OC)c2)cc1
  cytotoxicity at 10 µM: -148%

## CSc1ccc(NC(=O)NCC2CCCO2)cc1F (stereo unspecified)
  cytotoxicity at 10 µM: -7.81%

## COc1ccc(N(C(=O)Cc2ccc(C)nc2)C(C)C)cc1F
  cytotoxicity at 10 µM: 0.854%

## COC(=O)c1cnc(/C=C/c2ccc(C(=O)O)cc2)s1
  cytotoxicity at 10 µM: 2.56%

## O=c1c2cccnc2cnn1CC(O)c1cccc(Cl)c1 (stereo unspecified)
  cytotoxicity at 10 µM: -10.2%

## COc1c(C)cnc(CNC(=O)CCOCC(C)C)c1C
  cytotoxicity at 10 µM: -4.44%

## CC(C)Cn1ncc2cc(C(=O)N(C)CCc3ccccc3)cnc21
  cytotoxicity at 10 µM: -3.42%

## Cc1occc1C(=O)N1CCC(C(O)c2ccc(F)cc2)CC1 (stereo unspecified)
  cytotoxicity at 10 µM: -2.69%

## CN(c1ccc(OCc2cnc(Cl)s2)cc1)S(C)(=O)=O
  cytotoxicity at 10 µM: 0.867%

## CN1CCN(c2ccc(NC(=O)c3ccccn3)c(C(F)(F)F)c2)CC1
  cytotoxicity at 10 µM: 0.753%

## OCCN1CCN(CC(O)c2cc(Cl)ccc2Cl)CC1 (stereo unspecified)
  cytotoxicity at 10 µM: -3.03%

## Cc1ccc(NC(=O)N2CCCC(O)C2)c(Br)c1 (stereo unspecified)
  cytotoxicity at 10 µM: 7.72%

## CNC(=O)c1cnc(/C=C/c2cc(OC)cc(OC)c2)s1
  cytotoxicity at 10 µM: -19.6%

## Cc1nc(C2(NCC(=O)NCCc3cccs3)CCCC2)no1
  cytotoxicity at 10 µM: -2.18%

## COc1ncccc1C(=O)NCC1Cc2ccccc2O1 (stereo unspecified)
  cytotoxicity at 10 µM: -13.4%

## Cc1ccsc1CCNC(=O)CCC(=O)NC1CCCC1
  cytotoxicity at 10 µM: -2.98%

## Cn1nnnc1SCCNC(=O)C1CCN(C(=O)C2CC2)CC1
  cytotoxicity at 10 µM: -5.95%

## COCCC1(CO)CCCN(Cc2ccc(C#N)cc2)C1 (stereo unspecified)
  cytotoxicity at 10 µM: -156%

## CC(=O)NCCNC(=O)c1cnc2c(c1)nc(-c1ccccc1Cl)n2C
  cytotoxicity at 10 µM: 4.99%

## CC(CNC(=O)c1cc(Cn2cnc3ccccc32)[nH]n1)N1CCCC1 (stereo unspecified)
  cytotoxicity at 10 µM: -4.62%

## Cc1ccc2[nH]c(CN(C)c3cc(CN)nc(C)n3)nc2c1
  cytotoxicity at 10 µM: 1.69%

## COc1ccccc1[C@@H]1CN(Cc2csc(C(C)=O)c2)C[C@H]1C(=O)O
  cytotoxicity at 10 µM: -4.75%

## O=C(c1cc(-c2ccco2)nc2c(Cl)cccc12)N1C[C@H]2CNC[C@H]2C1
  cytotoxicity at 10 µM: -4.23%

## Cn1cc(C#N)cc1C(=O)N1CCC2(CCCN(CC3CCC3)C2=O)C1 (stereo unspecified)
  cytotoxicity at 10 µM: -4.3%

## CC1(CNS(=O)(=O)c2cccc(C(=O)N3CCSCC3)c2)COC1
  cytotoxicity at 10 µM: -6.69%

## O=C(O)[C@H]1C[C@H](C(=O)NCc2ccncc2)CN(CCC(F)(F)F)C1
  cytotoxicity at 10 µM: -142%

## O=C1CCCN1CCc1noc(-c2ccc(Cl)cc2)n1
  cytotoxicity at 10 µM: 7.9%

## CCc1ccc(CN2C[C@@H](C(=O)O)[C@H](c3ccccc3OC)C2)o1
  cytotoxicity at 10 µM: -13.9%

## O=C(CCc1cc(O)no1)N1CCCC(COc2ccccc2F)C1 (stereo unspecified)
  cytotoxicity at 10 µM: 0.296%

## O=C1NCCCC[C@@H]1Nc1ccc(-c2nc(C3CC3)no2)cn1
  cytotoxicity at 10 µM: 2.87%

## CN(C)CCNC(=O)c1ccc(OC2CCN(C(=O)CO)CC2)c(Cl)c1
  cytotoxicity at 10 µM: -2.43%

## O=C1OCCN1Cc1nc(C2(c3ccc(F)cc3)CCOC2)no1 (stereo unspecified)
  cytotoxicity at 10 µM: -5.22%

## CCCOc1ccc(OCCN2CCOCS2(=O)=O)cc1
  cytotoxicity at 10 µM: 5.56%

## Cn1ccnc1-c1ccc(NCc2cn3c(n2)SCC3)nn1
  cytotoxicity at 10 µM: -0.641%

## CCN(CC)C(CNCc1ccc(OC)c(F)c1)c1ccco1 (stereo unspecified)
  cytotoxicity at 10 µM: 15.2%

## O=C(N1CCOCC1)N1CCCC1c1nc(-c2ccccn2)no1 (stereo unspecified)
  cytotoxicity at 10 µM: 10.7%

## CCc1ccccc1OC1CN(C(=O)CN(C)Cc2cccnc2)C1
  cytotoxicity at 10 µM: 1.61%

## C=C(C)COc1ccccc1NC(=O)N1CCOCC1CO (stereo unspecified)
  cytotoxicity at 10 µM: -4.1%

## CCC(NC(=O)c1cnc(N(C)C)nc1C)c1ccc(S(C)(=O)=O)cc1 (stereo unspecified)
  cytotoxicity at 10 µM: -3.5%

## CC[C@@]1(O)CCN(C(=O)c2ccc(-c3cccc(F)c3)cc2)C[C@H]1O
  cytotoxicity at 10 µM: -5.68%

## CCNC(=O)[C@@H]1C[C@H](NC(=O)c2ccccc2C#N)CN1CCCSC
  cytotoxicity at 10 µM: -12.7%

## CC(NC(=O)NCc1ccccn1)c1ccc2c(c1)CCC(=O)N2 (stereo unspecified)
  cytotoxicity at 10 µM: 7.47%

## CCc1ccc(C(=O)NCCNc2ncccn2)cc1
  cytotoxicity at 10 µM: 0.364%

## COc1ccccc1C(C)N(C)Cc1nc2c(cnn2C)c(=O)[nH]1 (stereo unspecified)
  cytotoxicity at 10 µM: -9.1%

## CCc1nc(CN2CCN(C(=O)c3cncnc3CC)CC2)cs1
  cytotoxicity at 10 µM: -11.4%

## O=C(CN1CC(n2cccn2)C1)NCCC1=CCCCC1
  cytotoxicity at 10 µM: -8.25%

## Cc1ccc(N2CCCN(C(=O)C3CCCO3)CC2)nn1 (stereo unspecified)
  cytotoxicity at 10 µM: -11.1%

## O=C(Nc1ccccc1F)C1=NN(c2ccccc2)C(=O)CN1
  cytotoxicity at 10 µM: -13.2%

## O=C(CN1CCCCC1Cn1cncn1)NCCc1ccsc1 (stereo unspecified)
  cytotoxicity at 10 µM: -6.19%

## Cc1nc(C)n(CC2CCCN2CCOc2ccccc2F)n1 (stereo unspecified)
  cytotoxicity at 10 µM: -3.21%

## Cc1cnn(CC(C)NCc2ccc(OCc3noc(C)n3)cc2)c1 (stereo unspecified)
  cytotoxicity at 10 µM: 1.16%

## O=C(c1cn(-c2ccc(F)cc2)nn1)N1CCCC(n2cccn2)C1 (stereo unspecified)
  cytotoxicity at 10 µM: -3.56%

## Cc1cnn(CC2CCCN2C(=O)c2csc(-c3nnc[nH]3)n2)c1 (stereo unspecified)
  cytotoxicity at 10 µM: -2.94%

## Cc1csc(CNC(=O)NCc2ccc3c(c2)OCCO3)n1
  cytotoxicity at 10 µM: -5.52%

## Cc1cccc(CS(=O)(=O)CC(=O)N(C)Cc2ccccc2F)c1
  cytotoxicity at 10 µM: -2.71%

## NC(Cc1nc(-c2ccccc2)no1)c1ccccc1 (stereo unspecified)
  cytotoxicity at 10 µM: -5.08%

## COCc1nn(C)c2c1CN(Cc1cnn(C)c1)CC2
  cytotoxicity at 10 µM: 1.64%

## Cn1ccnc1CN1CCc2ncnc(N3CCCC3)c2CC1
  cytotoxicity at 10 µM: -142%

## COCc1nn(C(C)C)c2c1CCN(Cc1ccoc1)C2
  cytotoxicity at 10 µM: 3.33%

## CO[C@@H]1CCN(C2CCOCC2)C[C@@H]1Cc1ccccc1
  cytotoxicity at 10 µM: -4.87%

## c1csc(CN2CCC3(CCCN(c4nncs4)C3)C2)n1 (stereo unspecified)
  cytotoxicity at 10 µM: -144%

## Cc1ccc2c(n1)N(CCn1cccn1)CCN(C1CCOCC1)C2
  cytotoxicity at 10 µM: -2.83%

## CCN(C)c1ncnc2c1CCN(C(=O)NCc1cccnc1)CC2
  cytotoxicity at 10 µM: -126%

## Cn1cccc1C(=O)N1CCCCC12CC(=O)N(c1cccnc1)C2 (stereo unspecified)
  cytotoxicity at 10 µM: -1.91%

## CN1CCN(C(=O)c2ncn3c2CN(C)S(=O)(=O)c2ccccc2-3)CC1
  cytotoxicity at 10 µM: -153%

## c1csc(N2[C@H](Cn3cncn3)C[C@@H]3CNCC[C@@H]32)n1
  cytotoxicity at 10 µM: -142%

## CCN1CC2(CNCCN(C(=O)Nc3ccccc3)C2)CC1=O (stereo unspecified)
  cytotoxicity at 10 µM: 0.346%

## Cc1noc(C)c1CN1C(=O)[C@@H]2CC[C@H]1CN(Cc1cccc(O)c1)C2
  cytotoxicity at 10 µM: 4.42%

## COc1ccc(Cl)cc1CN(C)CC(=O)Nc1ccnn1C(C)C1CC1 (stereo unspecified)
  cytotoxicity at 10 µM: 4.85%

## CCNc1nc2cn(-c3cccc(OC)c3)c(=O)c-2c[nH]1
  cytotoxicity at 10 µM: 8.65%

## CCn1cc(-n2cc3nc(N4CCC(C)CC4)[nH]cc-3c2=O)cn1
  cytotoxicity at 10 µM: 6.97%
